Screening data (PubChem)
WT yeast gro inh: growth inhibition of WT yeast, mitochondrial fusion screen; 2.1% of 190,000 active; inhibition, % at 10 µM; mitochondrial fusion phenotypic screen, WT strain; AID 1362; in the data active = inhibition above about 58%; tested in S. cerevisiae
Diaph act CS: activates diaphorase or chemically reduces, flagging diaphorase assay artifacts; Diaphorase/resazurin coupled assay, resorufin fluorescence, 16 min; active compounds read high; 1 = vehicle wells, 0 = NADH-free wells; activation factor at 20 µM; 0.005% of 190,000 active; AID 1229;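 active = diaphorase activity raised at least twofold by the compound at 20 µM; inactive = activation factor below 2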
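Material: bacterial diaphorase enzyme (C. kluyveri); amount: enzyme 0.07 U/mL final; reagent: NADH substrate 0.114 mM plus resazurin dye 0.1 mM, final; doses: single compound dose of 20 µM, 1% DMSO final; timing: 16 min enzyme reaction, ambient temperature; measured by: fluorescence of resorufin, 544 nm excitation, 590 nm emission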
PMI act: increases human mannose-6-phosphate isomerase activity; P34949; purified human PMI, coupled resazurin fluorescence, 20 min; active compounds read high; 1 = vehicle control, 0 substrate-free wells; activation factor at 20 µM; 0.005% of 190,000 active;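 active = activation factor of 2 or more at 20 µM, relative to plate controls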
Target sequence (P34949 whole entry, looked up): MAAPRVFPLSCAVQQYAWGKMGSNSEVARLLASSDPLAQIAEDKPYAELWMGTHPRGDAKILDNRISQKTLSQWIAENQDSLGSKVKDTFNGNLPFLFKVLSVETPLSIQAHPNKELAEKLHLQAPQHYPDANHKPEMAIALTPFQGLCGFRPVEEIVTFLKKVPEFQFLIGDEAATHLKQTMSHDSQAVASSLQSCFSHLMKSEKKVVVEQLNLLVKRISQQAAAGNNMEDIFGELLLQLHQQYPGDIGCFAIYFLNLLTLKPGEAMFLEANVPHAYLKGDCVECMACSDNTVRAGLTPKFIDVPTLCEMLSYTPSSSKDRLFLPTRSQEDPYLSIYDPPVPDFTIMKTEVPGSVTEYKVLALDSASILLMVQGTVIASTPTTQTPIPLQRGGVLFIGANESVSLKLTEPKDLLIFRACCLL
PMI act satM6P: increases human PMI activity with near-saturating mannose 6-phosphate | coupled PMI enzyme assay, resazurin fluorescence, 20 min; active compounds read high; 1 = untreated enzyme, 0 = substrate-free blank | P34949 | activation factor at 20 µM | AID 1216 | 0.34% of 190,000 active;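 active = activation factor of 2 or more at 20 µM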
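test system = human PMI in coupled enzyme assay | medium = HEPES-buffered pH 7.4 with magnesium and detergent | also added = 1.0 mM mannose-6-phosphate substrate with 0.22 mM NADP+ | compound = 20 µM single dose | times = 20 min incubation at room temperature | measured by = resorufin fluorescence (Ex 544/Em 590 nm) from resazurin via diaphorase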
L major viab: Leishmania major promastigote growth inhibition | Leishmania major promastigotes, resazurin fluorescence viability | inhibition, % at 10 µM | 9% of 200,000 active | AID 1063; in the data active = inhibition above about 50%;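 note: promastigotes grown with compound for 44 hours at 28 °C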
Active calls of the source: *; . = no result given. This is a sample that favours compounds with a hit; in the whole collection about 10% have one here.

SMILES	WT yeast gro inh	Diaph act CS	PMI act	PMI act satM6P	L major viab
CCc1ccc(CN(C)CC(=O)Nc2sccc2C#N)cc1	4.2	0.9	1	0.9	-2.7
CCNC(=O)COC(=O)c1sccc1C	-15.5	1.1	1.1	1.1	-8.2
Cc1ccc(NC(=S)N(Cc2ccc(Cl)cc2)Cc2ccc(C(=O)O)cc2)cc1Cl	56.7	0.9	0.9	1	3.2
O=C(NNC(=O)C1CC(c2cccs2)=NO1)NC1CCCCC1 (centres undefined)	3.4	0.9	0.9	0.9	-4.9
CCCc1cc(-c2nc(-c3ccc(Br)cc3)cs2)ccn1	68.7*	0.9	1	1.1	60.0*
COCCCNCCOCCOc1ccc(C)cc1[N+](=O)[O-]	2.5	0.9	0.9	1	93.6*
Cc1cccc(Nc2nc(-c3cccs3)cs2)n1	72.5*	0.9	0.9	0.8	56.6*
CS(=O)(=O)N(CC(=O)NCc1ccco1)c1ccc(Cl)c(C(F)(F)F)c1	3.4	0.9	1	1	76.3*
CCCCNC(=O)C1CCN(S(=O)(=O)c2cnc[nH]2)CC1	70.9*	1	0.9	1	-5.3
COC(=O)/C=c1/s/c(=C(\C#N)C(=O)NCc2ccco2)n(-c2ccccc2)c1=O	-5.3	0.8	1.2	1.1	2.7
CC(C)CCn1c(N2CCc3ccccc3C2)nc2c1c(=O)[nH]c(=O)n2C	16.8	0.9	1	0.9	19.6
Cc1ccc(OCCn2nc3ccccc3n2)c(C)c1	1.7	0.9	0.8	0.9	4.8
Cc1ccc(CNC(=O)c2ccc(OCC3CCCO3)cc2)cc1 (centres undefined)	14.6	0.9	1	1	67.6*
O=[N+]([O-])c1ccc(/C=N/Nc2nc(N3CCCCCC3)nc(N3CCCCCC3)n2)o1	63.2*	0.7	1	0.8	100.1*
O=C(c1ccc(F)cc1)N1CCN(c2ccc([N+](=O)[O-])c(N3CCOCC3)c2)CC1	-1.4	0.9	1	1	57.2*
CC1CCN(C(=O)C2CCN(C(=O)c3cc4sccc4n3Cc3ccc(F)cc3)CC2)CC1	51.6	0.8	0.9	0.9	67.0*
Cc1cc(CN(C)C(=O)c2cc(COc3ccc(F)cc3Cl)on2)n[nH]1	-8.8	0.9	1	1.1	-7.2
CNC(=S)Nc1ccc(OCc2ccccc2)cc1	10.7	0.9	0.9	0.9	-0.8
O=C1Nc2ccccc2N2CCCC12 (centres undefined)	2.5	0.4	1.2	1.8	20.1
Cc1oc(/C=N/NC(=O)CN(c2ccccc2Br)S(C)(=O)=O)cc1Br	25.3	0.7	0.9	0.9	31.4
O=C1CC(c2cc([N+](=O)[O-])ccc2Cl)c2c(ccc3ccccc23)N1 (centres undefined)	5.3	0.8	0.9	0.9	92.3*
COC(=O)C1=C(Nc2ccc(C)cc2)C=C(C)C(C(=O)OC)C1c1ccc(OC)cc1 (centres undefined)	70.3*	0.8	0.9	0.7	36.7
Cc1cnc([N+](=O)[O-])n1CCOC(=O)NC(=O)c1ccccc1Cl	2.0	1.1	1	1.1	5.5
CCCCOc1ccc(Cl)cc1CSc1nnc(CC)n1N	-7.6	0.8	0.9	0.9	87.9*
O=C(COC(=O)c1ccc2c(c1)C(=O)N(c1cccc3ncccc13)C2=O)c1ccc(Cl)cc1	-22.1	1	0.9	1.1	-9.3
SMILES	WT yeast gro inh	Diaph act CS	PMI act	PMI act satM6P	L major viab
O=C(COC(=O)c1n[nH]c2ccccc12)Nc1ccc(Cl)cc1[N+](=O)[O-]	22.4	0.8	0.8	0.8	-2.2
O=C(NCC1(c2ccccc2)CCCC1)C1(c2ccccc2)CCCC1	83.3*	0.8	0.9	0.8	42.9
CCOC(=O)C1(S(=O)(=O)c2ccc(Cl)cc2)CCN(Cc2ccc(Cl)cc2)CC1	71.5*	0.7	0.8	0.8	35.4
CCCCN(CC)Cc1ccc(CNC(=O)Nc2ccc(F)cc2)o1	.	1.1	1.1	1.1	98.3*
Nc1nc(-c2ccco2)c(-c2ccco2)s1	2.1	0.7	1.2	0.8	45.7
Cc1ccc(C2c3c(-c4ccccc4O)n[nH]c3C(=O)N2Cc2ccncc2)cc1 (centres undefined)	-2.3	0.8	0.9	0.9	46.1
CN(C)CCNC(=O)Cc1c(C(=O)O)n(C)c2ccccc12	.	0.8	0.9	0.9	93.9*
COc1cccc(C(=O)/C=C/c2ccc(OCC#N)c(OC)c2)c1	-19.0	0.9	0.8	0.9	99.7*
Cc1cc(OC(C)C(=O)N/N=C/CC(C)c2ccccc2)ccc1Cl (centres undefined)	-2.8	1	1.1	1.1	-0.8
O=C(CSc1ncc(-c2ccccc2)n1C1CCCC1)N1CCc2ccccc21	-6.3	0.8	0.9	0.8	50.5*
COc1ccc(Cl)cc1C(=O)NNC(=O)CSc1nnnn1C	3.5	1.1	1.1	1	-6.5
COc1cc(C)c(Cl)cc1S(=O)(=O)NCCCN1CCOCC1	-2.0	0.9	0.9	1	85.5*
CC(NC(=O)COc1ccc(-c2nnco2)cc1)c1ccc(Cl)cc1Cl (centres undefined)	-7.9	0.9	0.9	1.1	-4.7
CCCNC(=O)COC(=O)CCC(=O)c1cccs1	19.1	0.8	1	1	57.4*
O=C(/C=C\c1ccccc1OC(=O)c1ccccc1F)c1cc2ccccc2o1	18.3	0.9	0.9	1	52.5*
Cc1ccc(O)c(NC(=S)NC(=O)c2ccccc2Cl)c1	19.7	0.9	0.8	0.9	-6.9
COc1ccc(/C=C/C(=O)NC(=S)Nc2ccccc2C(=O)NC2CCCCC2)cc1	-9.1	1	1	1	91.1*
Cc1nc(SCC(=O)NC(C)c2ccccc2)c2oc3ccccc3c2n1 (centres undefined)	1.5	0.9	1	1.1	6.1
COc1ccc(S(=O)(=O)n2nc(OCc3cccs3)cc2N)cc1	-2.8	0.9	0.9	1	5.7
CC(=O)C1=C(C)NC(SCC(=O)c2ccc(Cl)cc2Cl)=C(C#N)C1c1ccco1 (centres undefined)	50.3	0.7	1	0.7	61.4*
COC(=O)C1=CN(C(C)C)C=C(C(=O)OC)C1c1cc(Br)c(OC)c(OC)c1	20.9	0.8	1	1	100.1*
N#Cc1ccccc1NC(=O)CSc1nnc(-c2ccncc2)o1	-5.6	1.2	1.1	1	3.7
CCCN1CCN(C(c2cc3cc(OCC)ccc3[nH]c2=O)c2nnnn2C2CCCCC2)CC1 (centres undefined)	-2.9	0.8	1.1	0.9	5.5
CCOC(=O)C1CCN(S(=O)(=O)c2c(C)n[nH]c2C)CC1	66.9*	0.9	0.9	1	1.3
Cc1cc(C)c(C)c(S(=O)(=O)NC2CCN(Cc3ccccc3)CC2)c1C	14.7	0.9	1	1	59.5*
